According to ChEMBL document CHEMBL4350958, “Rational Design of Short Peptide Variants by Using Kunitzin-RE, an Amphibian-Derived Bioactivity Peptide, for Acquired Potent Broad-Spectrum Antimicrobial and Improved Therapeutic Potential of Commensalism Coinfection of Pathogens” (J Med Chem, 2019):
In brackets after ≈: the same amount, converted by molar mass. Where a SMILES comes first, the peptide text is derived from it.

Assays:
[1] = Bactericidal activity against Salmonella pullorum ATCC 7913 incubated for 24 hrs followed by replating on agar plate and measured after overnight incubation; format: functional, Salmonella enterica subsp. enterica serovar Pullorum; conditions: Salmonella enterica, ATCC 7913, 24 h; read-out: MBC>99.9
How it was run: (§1)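 Mid-log bacteria diluted in MHB to (0.5–1) × 10^5 CFU/mL and mixed 1:1 with peptide serially diluted in 0.2% BSA. After 24 h at 37 °C, 50 μL of each mixture was plated on agar and incubated overnight. MBC taken as the lowest concentration killing >99.9% of cells. At least three independent experiments, each with three technical replicates.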

[2] = test system: Escherichia coli; assay: Antibacterial activity against Escherichia coli K88 measured after 24 hrs; format: functional; conditions: K88, 24 h
How it was run: (§2)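 Broth microdilution adapted from NCCLS. Mid-log bacteria were diluted in MHB to a final (0.5–1) × 10^5 CFU mL−1. Peptides were serially diluted in 0.2% BSA and mixed with an equal volume of cells. After 24 h at 37 °C, MIC was read at A492 as the lowest concentration inhibiting 95% of growth. At least three independent experiments, each with three technical replicates.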

[3] = Therapeutic index, ratio of MHC10 for hemolytic activity in human RBC to MIC95 against Candida parapsilosis cgmcc2.3989; format: toxicity; conditions: human red blood cells (erythrocytes), read-out: TI
How it was run: (§3)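 Therapeutic index = MHC divided by MIC. MHC is the lowest concentration giving >10% lysis of human RBC (1 h, 37 °C, 1-128 µM, A576). MIC is 95% growth inhibition by broth microdilution: bacteria in MHB 24 h at 37 °C; Candida in MOPS-buffered RPMI 1640 at (0.5–1) × 10^3 CFU mL−1, 48 h at 28 °C.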

[4] = test system: Staphylococcus aureus; assay: Bactericidal activity against Staphylococcus aureus ATCC 29213 incubated for 24 hrs followed by replating on agar plate and measured after overnight incubation; format: functional; conditions: ATCC 29213, 24 h, read-out: MBC>99.9
How it was run: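 After the 24 h, 37 °C MHB microdilution MIC assay, 50 μL from each well was plated on agar and incubated overnight. MBC taken as lowest peptide concentration killing >99.9% of cells. At least three independent experiments, each with three technical replicates.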

[5] = Therapeutic index, ratio of MHC10 for hemolytic activity in human RBC to MIC95 against Candida tropicalis cgmcc2.1975; format: toxicity; conditions: human red blood cells (erythrocytes), read-out: TI; how it was run: as §3
[6] = test system: Candida albicans; assay: Antifungal activity against Candida albicans cgmcc2.2086 measured after 48 hrs in presence of MgCl by broth microdilution method; format: functional; conditions: cgmcc2.2086, 48 h
[7] = test system: Staphylococcus aureus; assay: Antibacterial activity against methicillin-resistant Staphylococcus aureus ATCC 43300 measured after 24 hrs; format: functional; conditions: ATCC 43300, 24 h
How it was run: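 Broth microdilution modified from NCCLS. Mid-log bacteria at (0.5–1) × 10^5 CFU mL−1 in MHB, mixed with peptides serially diluted in 0.2% BSA. Incubated 24 h at 37 °C, read at A492. MIC taken as lowest concentration giving 95% growth inhibition. At least three independent experiments, each with three technical replicates.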

[8] = test system: Candida albicans; assay: Antifungal activity against Candida albicans cgmcc2.2086 measured after 48 hrs by broth microdilution method; format: functional; conditions: cgmcc2.2086, 48 h
How it was run: (§4)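 Modified CLSI M27-A2 microdilution. Yeast colonies were diluted in MOPS-buffered RPMI 1640 to a final (0.5–1) × 10^3 CFU mL−1 and mixed with an equal volume of peptide serially diluted in 0.2% BSA. After 48 h at 28 °C, MIC was read at A492 as the lowest concentration inhibiting 95% of growth. At least three independent experiments, each with three technical replicates.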

[9] = test system: Candida albicans; assay: Antifungal activity against Candida albicans cgmcc2.2086 measured after 48 hrs in presence of NaCl by broth microdilution method; format: functional; conditions: cgmcc2.2086, 48 h
[10] = test system: Staphylococcus aureus; assay: Antibacterial activity against Staphylococcus aureus ATCC 29213 measured after 18 to 24 hrs in presence of MgCl2; format: functional
[11] = test system: Escherichia coli; assay: Antibacterial activity against Escherichia coli ATCC 25922 measured after 18 to 24 hrs in presence of ZnCl2; format: functional
[12] = Therapeutic index, ratio of MHC10 for hemolytic activity in human RBC to MIC95 against Candida albicans cgmcc2.2086; format: toxicity; conditions: human red blood cells (erythrocytes), read-out: TI; how it was run: as §3
[13] = test system: Escherichia coli; assay: Antibacterial activity against Escherichia coli ATCC 25922 measured after 18 to 24 hrs in presence of NH4Cl; format: functional
[14] = test system: Staphylococcus epidermidis; assay: Antibacterial activity against Staphylococcus epidermidis ATCC 12228 measured after 24 hrs; format: functional; conditions: ATCC 12228, 24 h; how it was run: as §2
[15] = test system: Salmonella typhimurium; assay: Bactericidal activity against Salmonella typhimurium C7731 incubated for 24 hrs followed by replating on agar plate and measured after overnight incubation; format: functional, Salmonella enterica subsp. enterica serovar Typhimurium; conditions: Salmonella enterica, C7731, 24 h; read-out: MBC>99.9; how it was run: as §1
[16] = test system: Escherichia coli; assay: Bactericidal activity against Escherichia coli K88 incubated for 24 hrs followed by replating on agar plate and measured after overnight incubation; format: functional; conditions: K88, 24 h, read-out: MBC>99.9; how it was run: as §1
[17] = test system: Staphylococcus aureus; assay: Antibacterial activity against Staphylococcus aureus ATCC 29213 measured after 18 to 24 hrs in presence of ZnCl2; format: functional
How it was run: (§5)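 MIC broth microdilution (MHB, 0.2% BSA peptide diluent, A492, 95% inhibition) run in the presence of physiological salts at final concentrations of 6 μM NH4Cl or 8 μM ZnCl2. Three independent assays, each with three technical replicates.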

[18] = test system: Staphylococcus aureus; assay: Antibacterial activity against Staphylococcus aureus ATCC 29213 measured after 18 to 24 hrs in presence of NH4Cl; format: functional; how it was run: as §5
[19] = test system: Salmonella typhimurium; assay: Antibacterial activity against Salmonella typhimurium C7731 measured after 24 hrs; format: functional, Salmonella enterica subsp. enterica serovar Typhimurium; conditions: Salmonella enterica, C7731, 24 h; how it was run: as §2
[20] = test system: Escherichia coli; assay: Bactericidal activity against Escherichia coli UB1005 incubated for 24 hrs followed by replating on agar plate and measured after overnight incubation; format: functional; conditions: UB1005, 24 h, read-out: MBC>99.9; how it was run: as §1
[21] = test system: Candida parapsilosis; assay: Antifungal activity against Candida parapsilosis cgmcc2.3989 measured after 48 hrs by broth microdilution method; format: functional; conditions: Lodderomyces parapsilosis, cgmcc2.3989, 48 h; how it was run: as §4
[22] = test system: Escherichia coli; assay: Bactericidal activity against Escherichia coli 078 incubated for 24 hrs followed by replating on agar plate and measured after overnight incubation; format: functional; conditions: Escherichia coli, 078, 24 h; read-out: MBC>99.9
How it was run: (§6)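 After the 24 h, 37 °C MHB microdilution (0.5–1 × 10^5 CFU mL−1 inoculum, peptides diluted in 0.2% BSA), 50 μL from each well was plated on agar and incubated overnight. MBC was taken as the lowest concentration killing >99.9% of cells. Three or more independent experiments, each with triplicate technical replicates.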

[23] = test system: Candida albicans; assay: Antifungal activity against Candida albicans cgmcc2.2086 measured after 48 hrs in presence of FeCl by broth microdilution method; format: functional; conditions: cgmcc2.2086, 48 h
[24] = test system: Escherichia coli; assay: Bactericidal activity against Escherichia coli ATCC 25922 incubated for 24 hrs followed by replating on agar plate and measured after overnight incubation; format: functional; conditions: ATCC 25922, 24 h, read-out: MBC>99.9; how it was run: as §6

Compound	MBC [1] [µM]	MIC95 [2] [µM]	selectivity ratio [3]	selectivity ratio [5]	MIC95 [6] [µM]	MIC95 [7] [µM]	MIC95 [8] [µM]	MIC95 [9] [µM]	MIC95 [10] [µM]	MIC95 [11] [µM]	selectivity ratio [12]	MIC95 [13] [µM]	MIC95 [14] [µM]	MBC [16] [µM]	MIC95 [17] [µM]	MIC95 [18] [µM]	MIC95 [19] [µM]	MBC [20] [µM]	MIC95 [21] [µM]	MIC95 [23] [µM]	further results
H-AARIILRFRFR-NH2	8	4	50.8	50.8	16	2	8	32	2	4	50.8	4	2	8	2	2	4	8	4	8	MBC [4]: 4 µM; MBC [15]: 8 µM; MBC [22]: 8 µM; MBC [24]: 8 µM
H-AAKIILNPKFR-NH2		> 128	2	2	> 128	> 128	> 128	> 128	> 128	> 128	2	> 128	> 128		> 128	> 128	> 128		> 128	> 128	
H-AARIILRRRFR-NH2	32	16	3.17	3.17	> 128	16	128	> 128	32	8	3.17	8	16	32	16	16	8	64	64	> 128	MBC [4]: 32 µM; MBC [15]: 16 µM; MBC [22]: 32 µM; MBC [24]: 16 µM
CC[C@H](C)[C@H](NC(=O)[C@H](CCCCN)NC(=O)[C@H](C)NC(=O)[C@H](C)N)C(=O)N[C@H](C(=O)N[C@@H](CC(C)C)C(=O)N[C@@H](CC(N)=O)C(=O)N1CCC[C@H]1C(=O)N[C@@H](CCCCN)C(=O)N[C@@H](Cc1ccccc1)C(=O)N[C@@H](CCCNC(=N)N)C(=O)N[C@@H](CS)C(=O)N[C@@H](CCCCN)C(=O)N[C@@H](C)C(=O)N[C@@H](C)C(=O)N[C@@H](Cc1ccccc1)C(=O)N[C@@H](CS)C(N)=O)[C@@H](C)CC (H-AAKIILNPKFRCKAAFC-NH2)	> 128	32 (≈ 60.6 µg/mL)	0.25	0.25	> 128	> 128	> 128	> 128	> 128	64	0.25	32	> 128	64 (≈ 121 µg/mL)	> 128	> 128	> 128	128 (≈ 242 µg/mL)	> 128	> 128	MBC [24]: 64 µM (≈ 121 µg/mL)
H-AARIILRNRFR-NH2	32	32	2	2	> 128	> 128	> 128	> 128	> 128	32	2	16	> 128	64	> 128	> 128	32	32	> 128	> 128	MBC [15]: 128 µM; MBC [22]: 32 µM; MBC [24]: 64 µM
